From ChEMBL document CHEMBL4732218, “Synthesis and biological evaluation of benzhydryl-based antiplasmodial agents possessing Plasmodium falciparum chloroquine resistance transporter (PfCRT) inhibitory activity” (Eur J Med Chem, 2021)
pIC50: −log10 of the molar value. Activity calls are given as the source filed them. The rule behind the calls is not given here.

What was measured:
[1] = biological target: T1, Chloroquine resistance transporter (Plasmodium falciparum) (UniProt Q9N623); experiment: Inhibition of Plasmodium falciparum Dd2 CRT expressed in Xenopus laevis oocyte assessed as inhibition of [3H]-CQ transport at 100 uM incubated for 1.5 hrs by microbeta scintillation counting method; assay type: cell-based
T1 sequence (whole entry): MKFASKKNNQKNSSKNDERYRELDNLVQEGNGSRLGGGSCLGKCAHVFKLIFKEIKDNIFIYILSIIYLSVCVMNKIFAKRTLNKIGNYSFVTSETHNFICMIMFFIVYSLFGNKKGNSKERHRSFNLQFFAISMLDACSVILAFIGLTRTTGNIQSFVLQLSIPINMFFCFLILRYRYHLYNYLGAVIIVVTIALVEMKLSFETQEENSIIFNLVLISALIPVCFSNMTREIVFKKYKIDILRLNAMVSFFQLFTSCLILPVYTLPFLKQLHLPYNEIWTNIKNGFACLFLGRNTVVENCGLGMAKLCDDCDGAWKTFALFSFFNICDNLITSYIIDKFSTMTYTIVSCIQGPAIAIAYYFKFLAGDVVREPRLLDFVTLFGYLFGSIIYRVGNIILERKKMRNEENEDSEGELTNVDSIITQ
Procedure, shortened: (§1)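 Xenopus oocytes expressing PfCRT Dd2 and non-expressing oocytes, stored at 16–18 °C in OR2+ buffer (pH 7.8), assayed 3-4 days post-injection. [3H]CQ (0.25 µM) influx measured over 1.5 h at 27.5 °C in pH 5.5 medium (96 mM NaCl, 10 mM MES/Tris) with 15 µM unlabeled CQ, scintillation counting. PfCRT-mediated transport = uptake in expressing minus non-expressing oocytes.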

Plasmodium falciparum [2] = experiment: Antimalarial activity against Plasmodium falciparum D10 by parasite lactate dehydrogenase assay; assay type: functional, organism-based
Plasmodium falciparum [3] = experiment: Antimalarial activity against Plasmodium falciparum W2 by parasite lactate dehydrogenase assay; assay type: functional, organism-based
[4] = biological target: T2, Chloroquine resistance transporter (Plasmodium falciparum, UniProt Q9N623); experiment: Inhibition of Plasmodium falciparum Dd2 CRT expressed in Xenopus laevis oocyte assessed as inhibition of [3H]-CQ transport incubated for 1.5 hrs by microbeta scintillation counting method; assay type: cell-based; procedure, shortened: as §1
T2 sequence (Q9N623 whole entry): T1 sequence (whole entry)

[5] = Cytotoxicity against mouse NIH/3T3 cells assessed as reduction in cell viability incubated for 24 hrs by neutral red dye uptake assay; assay type: cell-based, NIH3T3
Procedure, shortened: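 NIH3T3 cells, 5 × 10^4/well, cultured 24 h at 37 °C, 5% CO2, then exposed 24 h to compounds in DMSO at 8–160 µM; medium alone as negative control. Viability by Neutral Red uptake (3 h at 37 °C), dye extracted in acetic acid/ethanol, absorbance 540 nm. Three experiments, six replicates per concentration.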

Plasmodium berghei [6] = experiment: Antimalarial activity against in Plasmodium berghei ANKA strain GFP-con infected in Balb/c mouse assessed as blocked of transmission activity to Anopheles stephensi by measuring reduction in […] in mosquito at 10 micromol/kg, ip treated first dose 3 days post infection and female mosquitos feed blood meal on day 4 after 1.5 hrs of dosing by direct exposure and measured on day 8 by fluorescence microscopic analysis (reference value: 357); assay type: functional; details: dose 10 µmol/kg; time 3 day
Procedure, shortened: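 P. berghei ANKA GFP-con, i.p. 10^7 infected RBC into 8–10-week BALB/c mice; on day 3 mice with ~5% parasitemia and gametocytes randomised, 3 per group. Dosed i.p. 10 µmol/kg on afternoon of day 3 and again day 4, 1.5 h before 1 h feed by ~150 female An. stephensi. Day 8: fluorescent midgut oocysts counted in 20–30 mosquitoes; triplicate cages; PBS control; two-tailed t-test.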

Plasmodium berghei [7] = experiment: (§2) Antimalarial activity against liver stage Plasmodium berghei PbmCherryhsp70 sporozoites infected in human HepG2 cells assessed as reduction in parasite size at 2 uM incubated for 24 hrs followed by removal of media and supplemented with fresh media and further incubated for 24 hrs by phase contrast microscopic analysis; assay type: functional, organism-based
Procedure, shortened: (§3)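 HepG2 cells (60000/well, seeded day before) infected 2 h with 20'000 PbmCherry_hsp70 sporozoites from An. stephensi salivary glands, then detached, pooled and treated from 2 hpi at graded concentrations with DMSO control. Medium changed 24 hpi; fixed 4% PFA at 48 hpi. Parasite number and size from mCherry signal by automated microscopy; 6 replicates; host growth checked by phase contrast; one-way ANOVA with Dunnett.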

Plasmodium berghei [8] = experiment: as §2, with “parasite number” for “parasite size”, “at 8” for “at 2”, “[…] relative to control” for “analysis”; assay type: functional; procedure, shortened: as §3

SMILES	inhibition [1]	pIC50 (Plasmodium falciparum [2])	pIC50 (Plasmodium falciparum [3])	pIC50 [4]	CC50 at 24 h [5] [nM]	Activity (Plasmodium berghei [6])	inhibition (Plasmodium berghei [7])	inhibition at 8 µM (Plasmodium berghei [8]) [%]
OC(c1ccc(Cl)cc1)c1ccc(CCN2CCCC2)cc1 (centres undefined)	22%	< 4.82	< 4.82					
Clc1ccc(C(Nc2ccnc3cc(Cl)ccc23)c2ccc(CN3CCN(Cc4ccc(C(Nc5ccnc6cc(Cl)ccc56)c5cccc(Cl)c5)cc4)CC3)cc2)cc1 (centres undefined)	Active	6.23	6.34	4.81				
COc1cc(NC(c2ccc(CN3CCCC3)cc2)c2cccc(Cl)c2)c2ncccc2c1 (centres undefined)	65%	5.35	5.43	4.26	28000	491		
OC(c1ccc(Cl)cc1)(c1ccc(CN2CCNCC2)cc1)c1ccnc2cc(Cl)ccc12 (centres undefined)	inactive	5.70	5.70					
O=C(c1ccc(Cl)cc1)c1ccc(CN2CCNCC2)cc1	22%	< 4.82	5.07					
COc1cc(NC(C)CCCN)c2ncccc2c1 (centres undefined) [PRIMAQUINE]		5.24	5.36				Active	50
OC(c1ccc(Cl)cc1)c1ccc(CN2CCNCC2)cc1 (centres undefined)	22%	< 4.82	4.96					
Clc1cccc(C(Nc2ccnc3cc(Cl)ccc23)c2ccc(CCN3CCCC3)cc2)c1 (centres undefined)	inactive	7.64	7.66					
Clc1ccc(C(Nc2ccnc3cc(Cl)ccc23)c2ccc(CN3CCCCC3)cc2)cc1 (centres undefined)	inactive	7.19	7.16					
Oc1cccc(C(Nc2ccnc3cc(Cl)ccc23)c2ccc(CN3CCNCC3)cc2)c1 (centres undefined)	inactive	6.75	6.32					
Clc1ccc(C(Nc2ccnc3cc(Cl)ccc23)c2ccc(CCN3CCCC3)cc2)cc1 (centres undefined)	inactive	7.72	7.57					
COc1cccc(C(Nc2ccnc3cc(Cl)ccc23)c2ccc(CN3CCNCC3)cc2)c1 (centres undefined)	Active	7.40	7.12					
Clc1ccc2c(NC(c3ccc(CN4CCNCC4)cc3)c3cccc(OCCOc4cccc(C(Nc5ccnc6cc(Cl)ccc56)c5ccc(CN6CCNCC6)cc5)c4)c3)ccnc2c1 (centres undefined)	Active							
Clc1cccc(C(Nc2ccnc3cc(Cl)ccc23)c2ccc(CN3CCCCC3)cc2)c1 (centres undefined)	inactive	7.08	7.06					
COc1cc(NC(c2ccc(CN3CCNCC3)cc2)c2cccc(Cl)c2)c2ncccc2c1 (centres undefined)	65%	5.55	5.64	4.19	19000	454		
Clc1ccc(C(c2ccc(CN3CCNCC3)cc2)c2ccnc3cc(Cl)ccc23)cc1 (centres undefined)	inactive	5.43	5.57					
COc1cc(NC(c2ccc(CN3CCNCC3)cc2)c2cccc(Cl)c2)n2nc(C)nc2n1 (centres undefined)	98%	5.43	6.04	4.90	< 3500			
